Data set [1] can be described thus: Drug metabolism assessed as nitric oxide release in absence of rat plasma by Griess reagent based assay. The format is cell-free. (Nitrite, measured by Griess reagent, commonly stands in for NO production.)
The subject of data set [2] is Mycobacterium tuberculosis. Put plainly: Antitubercular activity against Mycobacterium tuberculosis H37Rv. The format is functional. In short, it runs like this:
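Mycobacterium tuberculosis strain H37Rv; minimum inhibitory concentration (MIC) taken as the lowest level needed to inhibit bacterial growth; isoniazid and pyrazinamide served as reference drugs.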

The test system of another data set is Neisseria gonorrhoeae. Kind of data set: Antibacterial activity against Neisseria gonorrhoeae. The format is functional.
A further data set has as its system Escherichia coli. Put plainly: Antibacterial activity against Escherichia coli. The format is functional.
The test system of a further data set is Klebsiella pneumoniae. Put plainly: Antibacterial activity against Klebsiella pneumoniae. The format is functional.
The next data set concerns Citrobacter braakii. Kind of data set: Antibacterial activity against Citrobacter braakii. The data set is classed as functional.
A further data set concerns Proteus vulgaris. Put plainly: Antibacterial activity against Proteus vulgaris. The format is functional.
In the next data set the test system is Serratia marcescens. Kind of data set: Antibacterial activity against Serratia marcescens. The data set is classed as functional.
The test system of a further data set is Shigella flexneri. Put plainly: Antibacterial activity against Shigella flexneri. The format is functional.
The test system of the next data set is Pseudomonas aeruginosa. Put plainly: Antibacterial activity against Pseudomonas aeruginosa. The format is functional.
In another data set the test system is Streptococcus pyogenes. Put plainly: Antibacterial activity against Streptococcus pyogenes. The format is functional.
In data set [3] the test system is Staphylococcus aureus. Kind of data set: Antibacterial activity against Staphylococcus aureus. The format is functional.
In data set [4] the test system is Staphylococcus aureus. Put plainly: Antibacterial activity against methicillin resistant Staphylococcus aureus. The format is functional.
A further data set concerns Trichophyton rubrum. Put plainly: Antifungal activity against Trichophyton rubrum. The format is functional.
The next data set concerns Nannizzia gypsea. Put plainly: Antifungal activity against Trichophyton gypseum. The format is functional.
A further data set has as its system Trichophyton tonsurans. Put plainly: Antifungal activity against Trichophyton tonsurans. The format is functional.
Data set [5] concerns Trichophyton interdigitale. Put plainly: Antifungal activity against Trichophyton mentagrophytes var. interdigitale. The data set is classed as functional.
A further data set deals with Epidermophyton floccosum. Kind of data set: Antifungal activity against Epidermophyton floccosum. The format is functional.
The test system of the next data set is Microsporum canis. Kind of data set: Antifungal activity against Microsporum canis. The format is functional.
For the next data set, the system named is Candida albicans. Put plainly: Antifungal activity against Candida albicans. The data set is classed as functional.
A short description of data set [6]: Antioxidant activity assessed as trolox equivalent of ABTS radical scavenging activity measured after 1 hr by UV-vis spectrophotometric method. The format is functional. Summed up:
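ABTS cation-radical decolorization was read spectrophotometrically as the fall in absorbance after 1 h. Trolox was the reference. TEAC was taken as the ratio of concentration-response slopes, test/Trolox, and IC50 was also derived. Data are mean ± SEM, n = 3.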

In the next data set the test system is Rattus norvegicus. Kind of data set: Antiinflammatory activity in rat model of carrageenan-induced paw edema assessed as inhibition of hind paw swelling at 15 mg/kg, ip measured after 5 hrs. The data set is classed as functional, organism-based. (In general: The carrageenan paw model is a standard test of acute inflammation.)
A short description of data set [7]: Acute toxicity in mouse at 300 mg/kg, ip administered as single dose. The data set is classed as organism-based. The settings on record: in vivo. Summed up: (§1)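 Mice, single intraperitoneal dose, following OECD Guideline for testing of chemicals; three mice per dose level; doses tested 10–300 mg/kg. Read-out is the number of survivors out of 3, used to estimate the expected LD50 range.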

For the next data set, the system named is HeLa. Kind of data set: Cytotoxicity against human HeLa cells. The data set is classed as functional, cell-based.
Another data set deals with NHDF. Kind of data set: Cytotoxicity against HDF cells. The format is cell-based, Homo sapiens. The settings on record: nhdf.
A short description of data set [8]: Selectivity index, ratio of IC50 for HDF cells to IC50 for human HeLa cells. The data set is classed as toxicity. The settings on record: HDF cells versus HeLa cells, read-out: Ratio IC50.
Data set [9] is described as follows: Acute toxicity in mouse at 150 mg/kg, ip administered as single dose. The data set is classed as organism-based. The settings on record: in vivo. In short, it runs like this:
as §1

In the next data set the test system is Trichophyton violaceum. Put plainly: Antifungal activity against Trichophyton violaceum. The format is functional.

≈ marks a conversion by molar mass, not a printed value. Calls of active or inactive are those of the source.

On to `O=[N+]([O-])O[C@H]1CO[C@H]2[C@@H]1OC[C@H]2O[N+](=O)[O-]`, for which, in data set [1], the Drug metabolism result was “Metabolite detected”.

In general, MIC refers to the smallest concentration in the dilution series that meets the test's criterion for growth inhibition. A higher MIC goes with a need for much substance. On to `O=Nc1c(C(F)(F)F)n[nH]c1-c1ccco1`, for which the MIC is 6.2 µg/mL (≈ 26.8 µM) in data set [2]; 15.6 µg/mL (≈ 67.5 µM) against Neisseria gonorrhoeae; 62.5 µg/mL (≈ 270 µM) against Escherichia coli; 125 µg/mL (≈ 541 µM) against Klebsiella pneumoniae; 125 µg/mL (≈ 541 µM) in the data set with Citrobacter braakii; 62.5 µg/mL (≈ 270 µM) in the data set on Proteus vulgaris. The MIC against Serratia marcescens was 125 µg/mL (≈ 541 µM); in the data set on Shigella flexneri, 125 µg/mL (≈ 541 µM); in the data set on Pseudomonas aeruginosa it was more than 500 µg/mL; against Streptococcus pyogenes it was 7.8 µg/mL (≈ 33.7 µM); against Staphylococcus aureus [3], 31.2 µg/mL (≈ 135 µM); in the data set with Staphylococcus aureus [4], 15.6 µg/mL (≈ 67.5 µM). The MIC against Trichophyton rubrum turned out to be 12.5 µg/mL (≈ 54.1 µM); with Nannizzia gypsea it was 25 µg/mL (≈ 108 µM); with Trichophyton tonsurans it was 50 µg/mL (≈ 216 µM); in data set [5] it was 50 µg/mL (≈ 216 µM); in the data set with Epidermophyton floccosum, 50 µg/mL (≈ 216 µM); against Microsporum canis, 12.5 µg/mL (≈ 54.1 µM). This molecule yielded an MIC in the data set with Candida albicans of 25 µg/mL (≈ 108 µM). In addition, the Activity in data set [6] is 0.02 equiv; in data set [7], “Toxic”. For the same molecule, the result in the data set with Rattus norvegicus was Active.

One may read the IC50 as the concentration needed to halve the response being measured. Take `Cc1[nH]nc(C(F)(F)F)c1N=O`: the MIC in data set [2] came to 1.62 µg/mL (≈ 9.05 µM); in the data set on Neisseria gonorrhoeae it was 15.6 µg/mL (≈ 87.1 µM); against Escherichia coli, 250 µg/mL (≈ 1400 µM); in the data set on Klebsiella pneumoniae it was 500 µg/mL (≈ 2790 µM); against Citrobacter braakii, 250 µg/mL (≈ 1400 µM); against Proteus vulgaris it was 31.2 µg/mL (≈ 174 µM). In addition, the MIC against Serratia marcescens worked out at 250 µg/mL (≈ 1400 µM); against Shigella flexneri it was 250 µg/mL (≈ 1400 µM); against Pseudomonas aeruginosa, 500 µg/mL (≈ 2790 µM); in the data set with Streptococcus pyogenes, 7.8 µg/mL (≈ 43.6 µM); against Staphylococcus aureus [3], 31.2 µg/mL (≈ 174 µM); in the data set on Staphylococcus aureus [4] it was 62.5 µg/mL (≈ 349 µM). The MIC with Trichophyton rubrum was 25 µg/mL (≈ 140 µM); against Nannizzia gypsea it was 50 µg/mL (≈ 279 µM); with Trichophyton tonsurans it was 50 µg/mL (≈ 279 µM); in [5], 50 µg/mL (≈ 279 µM); against Epidermophyton floccosum, 50 µg/mL (≈ 279 µM); against Microsporum canis, 25 µg/mL (≈ 140 µM). The MIC in the data set on Candida albicans was 50 µg/mL (≈ 279 µM). Further, the result in [6] was inactive. The Activity entry in the data set with HeLa was “Dose-dependent effect”; in data set [9], “Toxic”. For the same molecule, the half-maximal inhibitory concentration (IC50) in the data set with HeLa (Homo sapiens, HeLa, read-out: IC50) is 61.6 µM; with NHDF, “Not Active”. Moreover, the selectivity ratio in data set [8] is more than 1.62. The outcome with Rattus norvegicus was Active.

As to `CS(=O)(=O)c1ccc(-n2nc(C(F)(F)F)c(N=O)c2-c2ccccc2)cc1`, the MIC in the data set with Neisseria gonorrhoeae was 62.5 µg/mL (≈ 158 µM); against Escherichia coli, more than 250 µg/mL; against Klebsiella pneumoniae, more than 250 µg/mL; in the data set on Citrobacter braakii, more than 250 µg/mL; with Proteus vulgaris it was more than 250 µg/mL; against Serratia marcescens, more than 250 µg/mL. In addition, the MIC is more than 250 µg/mL against Shigella flexneri; more than 250 µg/mL with Pseudomonas aeruginosa; more than 250 µg/mL in the data set with Streptococcus pyogenes; more than 250 µg/mL against Staphylococcus aureus [3]; 31.2 µg/mL (≈ 78.9 µM) in the data set on Staphylococcus aureus [4]; 200 µg/mL (≈ 506 µM) with Trichophyton rubrum. Besides, the MIC against Nannizzia gypsea was 200 µg/mL (≈ 506 µM); against Trichophyton tonsurans it was more than 200 µg/mL; against Trichophyton violaceum, more than 200 µg/mL; in [5] it was 200 µg/mL (≈ 506 µM); against Epidermophyton floccosum it was 200 µg/mL (≈ 506 µM); with Microsporum canis, 200 µg/mL (≈ 506 µM). Also, in the data set on Candida albicans, the MIC is more than 200 µg/mL. In addition, the result in the data set with Rattus norvegicus was Active.

(Values after ChEMBL document CHEMBL4765448, “Multiple biological active 4-aminopyrazoles containing trifluoromethyl and their 4-nitroso-precursors: Synthesis and evaluation” (Eur J Med Chem, 2020).)
